Data from ChEMBL document CHEMBL1148646, “6-N,N-dimethylamino-2,3-naphthalimide: a new environment-sensitive fluorescent probe in delta- and mu-selective opioid peptides” (J Med Chem, 2006).
Residues, ends and D or L forms follow the SMILES beside them.

Tests used:
[1] = target: Delta-type opioid receptor (Rattus norvegicus, UniProt P33533); experiment: Displacement of [3H]deltorphin C from rat delta opioid receptor in brain P2 synaptosomes; format: subcellular
Outline: (§1)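 Rat brain synaptosome (P2) membranes, preincubated to remove endogenous opioid peptides, stored at -80 °C in buffered 20% glycerol. Five to eight ligand concentrations, each in duplicate, with independent repeats on different synaptosome preparations. Bound radioligand collected on glass fiber filters soaked in 0.1% polyethylenimine and washed thrice in ice-cold buffered BSA. Ki by Cheng-Prusoff; mean ± SE.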

[2] = target: Mu-type opioid receptor (Rattus norvegicus, UniProt P33535); experiment: Displacement of [3H]DAMGO from rat mu opioid receptor in brain P2 synaptosomes; format: subcellular; outline: as §1
Mu-type opioid receptor (Rattus norvegicus, UniProt P33535), sequence (P33535 whole entry): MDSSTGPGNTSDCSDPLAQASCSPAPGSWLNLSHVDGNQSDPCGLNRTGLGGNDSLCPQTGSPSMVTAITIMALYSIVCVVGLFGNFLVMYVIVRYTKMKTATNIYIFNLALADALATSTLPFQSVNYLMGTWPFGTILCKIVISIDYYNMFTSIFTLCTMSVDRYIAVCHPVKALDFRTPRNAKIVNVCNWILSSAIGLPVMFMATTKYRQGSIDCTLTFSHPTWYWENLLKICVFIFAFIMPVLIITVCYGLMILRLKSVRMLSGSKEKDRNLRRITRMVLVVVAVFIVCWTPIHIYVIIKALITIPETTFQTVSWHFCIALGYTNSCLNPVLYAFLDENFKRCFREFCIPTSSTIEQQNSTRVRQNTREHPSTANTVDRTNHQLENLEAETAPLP

[3] = target: Mu-type opioid receptor (Cavia porcellus, UniProt P97266); experiment: Functional bioactivity against mu opioid receptor in guinea-pig ileum; format: tissue-based
Mu-type opioid receptor (Cavia porcellus, UniProt P97266), sequence (P97266 whole entry): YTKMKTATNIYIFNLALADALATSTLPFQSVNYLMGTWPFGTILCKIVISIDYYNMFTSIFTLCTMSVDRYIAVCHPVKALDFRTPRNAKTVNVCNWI
Outline: (§2)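 Myenteric plexus-longitudinal muscle from male guinea pig ileum, field-stimulated with supramaximal bipolar rectangular pulses. Agonist read-out is inhibition of the electrically evoked twitch, referenced to dermorphin, with IC50 taken from dose-response curves. For antagonism, compound is added 5 min before dermorphin, and pA2 comes from Schild plot. At least six experiments on fresh tissue; mean ± SE.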

[4] = target: Opioid receptors; mu & delta (Rattus norvegicus) (UniProt P33533+P33535); experiment: Selectivity for rat delta opioid receptor over mu opioid receptor; format: protein assay
Opioid receptors; mu & delta (Rattus norvegicus), sequence (P33533 whole entry, looked up): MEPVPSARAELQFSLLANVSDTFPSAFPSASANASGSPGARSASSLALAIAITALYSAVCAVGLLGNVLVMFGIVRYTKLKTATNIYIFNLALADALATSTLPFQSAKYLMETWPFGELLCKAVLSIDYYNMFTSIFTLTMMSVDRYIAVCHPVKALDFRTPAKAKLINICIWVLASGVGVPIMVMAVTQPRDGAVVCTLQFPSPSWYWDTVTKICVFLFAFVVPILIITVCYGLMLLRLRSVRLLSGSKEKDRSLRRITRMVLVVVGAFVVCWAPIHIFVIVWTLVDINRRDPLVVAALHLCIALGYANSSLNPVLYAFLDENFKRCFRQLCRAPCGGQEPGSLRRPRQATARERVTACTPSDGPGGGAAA
Opioid receptors; mu & delta (Rattus norvegicus), sequence (P33535 whole entry, looked up): as the sequence (P33535 whole entry) above

[5] = target: Delta-type opioid receptor (Mus musculus) (UniProt P32300); experiment: (§3) Functional bioactivity against delta opioid receptor in mouse vas deferens; format: tissue-based
Delta-type opioid receptor (Mus musculus), sequence (P32300 whole entry): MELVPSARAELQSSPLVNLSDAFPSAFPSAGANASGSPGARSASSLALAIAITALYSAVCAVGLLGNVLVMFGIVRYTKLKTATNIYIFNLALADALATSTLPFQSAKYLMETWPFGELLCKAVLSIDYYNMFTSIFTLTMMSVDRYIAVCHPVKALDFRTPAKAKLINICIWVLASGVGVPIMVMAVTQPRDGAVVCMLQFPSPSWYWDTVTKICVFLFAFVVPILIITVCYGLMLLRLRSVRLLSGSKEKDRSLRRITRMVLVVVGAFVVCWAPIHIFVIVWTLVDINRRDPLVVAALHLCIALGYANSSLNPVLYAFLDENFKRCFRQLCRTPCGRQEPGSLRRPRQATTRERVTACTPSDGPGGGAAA
Outline: as §2, with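 “MVD strips” for “Myenteric plexus-longitudinal muscle from male guinea pig ileum,”, “deltorphin C,” for “dermorphin,”, “plot of the rightward curve shift.” for “plot.”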

[6] = target: Delta-type opioid receptor (Mus musculus, UniProt P32300); experiment: as §3; format: tissue-based
Delta-type opioid receptor (Mus musculus, UniProt P32300), sequence (P32300 whole entry): as above
Outline: as §2, with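 “MVD strips” for “Myenteric plexus-longitudinal muscle from male guinea pig ileum,”, “deltorphin C,” for “dermorphin,”, “plot of the rightward curve shift.” for “plot.”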

Delta-type opioid receptor (Rattus norvegicus, UniProt P33533), sequence (P33533 whole entry): as the sequence (P33533 whole entry, looked up) above

SMILES	Ki [1]	Ki [2]	IC50 [3]	Ratio Ki [4]	Activity ([5]; filed as antagonist)	IC50 [6]	max activation [5]	Activity ([5]; filed as partial agonist)
Cc1cc(O)cc(C)c1C[C@H](N)C(=O)N1Cc2ccccc2C[C@H]1C(=O)N[C@@H](CCC(=O)O)C(=O)NCCCCCC(=O)N[C@@H](CN1C(=O)c2cc3ccc(N(C)C)cc3cc2C1=O)C(N)=O	0.158 nM	41.3 nM	244 nM					
Cc1cc(O)cc(C)c1C[C@H](N)C(=O)N1Cc2ccccc2C[C@H]1C(=O)N[C@@H](CCC(=O)O)C(=O)N[C@@H](CN1C(=O)c2cc3ccc(N(C)C)cc3cc2C1=O)C(N)=O (HELM PEPTIDE1{[Cc1cc(O)cc(C)c1C[C@H](N)C(=O)[*:2]].[Tic].E.[CN(C)c1ccc2cc3c(cc2c1)C(=O)N(C[C@H](N[*:1])C(=O)[*:2])C3=O].[am]}$$$$V2.0)	7.8 nM	7880 nM	100 nM					
Cc1cc(O)cc(C)c1C[C@H](N)C(=O)N1Cc2ccccc2CC1C(=O)N[C@@H](CCC(=O)O)C(=O)NCCCCCC(=O)NC(CN1C(=O)c2cc3ccc(N(C)C)cc3cc2C1=O)C(N)=O (some centres not stated)				261	Antagonist			
CN(C)c1ccc2cc3c(cc2c1)C(=O)N(C[C@H](NC(=O)[C@@H]1CCCN1C(=O)[C@@H](N)Cc1ccc(O)cc1)C(=O)N[C@@H](Cc1ccccc1)C(N)=O)C3=O	839 nM	3420 nM	389 nM			500 nM		
N[C@@H](Cc1ccc(O)cc1)C(=O)N1CCC[C@H]1C(=O)N[C@@H](Cc1ccccc1)C(=O)N[C@@H](Cc1ccccc1)C(=O)NCCCCC/N=C(S)/N=C1/C=CC(=C2c3ccc(O)cc3Oc3cc(O)ccc32)C(C(=O)O)=C1	668 nM	252 nM	120 nM			200 nM	20%	Partial agonist
CN(C)c1ccc2cc3c(cc2c1)C(=O)N(CC(NC(=O)[C@@H]1CCCN1C(=O)[C@@H](N)Cc1ccc(O)cc1)C(=O)N[C@@H](Cc1ccccc1)C(N)=O)C3=O (some centres not stated)				4.1			22%	Partial agonist
CN(C)c1ccc2cc3c(cc2c1)C(=O)N(C[C@H](NC(=O)CCCCCNC(=O)[C@H](Cc1ccccc1)NC(=O)[C@H](Cc1ccccc1)NC(=O)[C@@H]1CCCN1C(=O)[C@@H](N)Cc1ccc(O)cc1)C(N)=O)C3=O (HELM PEPTIDE1{Y.P.F.F.[O=C(CCCCCN[*:1])[*:2]].[CN(C)c1ccc2cc3c(cc2c1)C(=O)N(C[C@H](N[*:1])C(=O)[*:2])C3=O].[am]}$$$$V2.0)	5940 nM	244 nM	253 nM			300 nM		
CN(C)c1ccc2cc3c(cc2c1)C(=O)N(CC(NC(=O)CCCCCNC(=O)[C@H](Cc1ccccc1)NC(=O)[C@H](Cc1ccccc1)NC(=O)[C@@H]1CCCN1C(=O)[C@@H](N)Cc1ccc(O)cc1)C(N)=O)C3=O (some centres not stated) (HELM PEPTIDE1{Y.P.F.F.[O=C(CCCCCN[*:1])[*:2]].[CN(C)c1ccc2cc3c(cc2c1)C(=O)N(CC(N[*:1])C(=O)[*:2])C3=O].[am]}$$$$V2.0)							29%	Partial agonist
